Results reported in ChEMBL document CHEMBL1828498, “Identification and characterization of a novel integrin-linked kinase inhibitor” (J Med Chem, 2011).
Activity calls are given as the source filed them. The rule behind the calls is not given here.

Experiments:
LNCaP = test: Antiproliferative activity against human LNCAP cells assessed as suppression of cell viability by MTT assay; assay type: functional, cell-based
In short: (§1)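 Cancer lines seeded 5000/well and nonmalignant PrEC/MEC 8000/well in 10% FBS, 24 h before treatment. Compound exposure 24 h in 5% FBS medium, 0.1% final DMSO. MTT (0.25 mg/mL) for 1 h at 37°C, dye solubilized in DMSO, absorbance read at 570 nm. Mean ± SD, n = 6.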

[1] = target: Rapamycin-insensitive companion of mTOR (Homo sapiens) (UniProt Q6R327); test: Inhibition of mTORC2 in human PC3 cells assessed as PKCalpha phosphorylation by Western blot analysis; assay type: cell-based; details: PC-3
Chain of Rapamycin-insensitive companion of mTOR (Homo sapiens) (Q6R327 whole entry): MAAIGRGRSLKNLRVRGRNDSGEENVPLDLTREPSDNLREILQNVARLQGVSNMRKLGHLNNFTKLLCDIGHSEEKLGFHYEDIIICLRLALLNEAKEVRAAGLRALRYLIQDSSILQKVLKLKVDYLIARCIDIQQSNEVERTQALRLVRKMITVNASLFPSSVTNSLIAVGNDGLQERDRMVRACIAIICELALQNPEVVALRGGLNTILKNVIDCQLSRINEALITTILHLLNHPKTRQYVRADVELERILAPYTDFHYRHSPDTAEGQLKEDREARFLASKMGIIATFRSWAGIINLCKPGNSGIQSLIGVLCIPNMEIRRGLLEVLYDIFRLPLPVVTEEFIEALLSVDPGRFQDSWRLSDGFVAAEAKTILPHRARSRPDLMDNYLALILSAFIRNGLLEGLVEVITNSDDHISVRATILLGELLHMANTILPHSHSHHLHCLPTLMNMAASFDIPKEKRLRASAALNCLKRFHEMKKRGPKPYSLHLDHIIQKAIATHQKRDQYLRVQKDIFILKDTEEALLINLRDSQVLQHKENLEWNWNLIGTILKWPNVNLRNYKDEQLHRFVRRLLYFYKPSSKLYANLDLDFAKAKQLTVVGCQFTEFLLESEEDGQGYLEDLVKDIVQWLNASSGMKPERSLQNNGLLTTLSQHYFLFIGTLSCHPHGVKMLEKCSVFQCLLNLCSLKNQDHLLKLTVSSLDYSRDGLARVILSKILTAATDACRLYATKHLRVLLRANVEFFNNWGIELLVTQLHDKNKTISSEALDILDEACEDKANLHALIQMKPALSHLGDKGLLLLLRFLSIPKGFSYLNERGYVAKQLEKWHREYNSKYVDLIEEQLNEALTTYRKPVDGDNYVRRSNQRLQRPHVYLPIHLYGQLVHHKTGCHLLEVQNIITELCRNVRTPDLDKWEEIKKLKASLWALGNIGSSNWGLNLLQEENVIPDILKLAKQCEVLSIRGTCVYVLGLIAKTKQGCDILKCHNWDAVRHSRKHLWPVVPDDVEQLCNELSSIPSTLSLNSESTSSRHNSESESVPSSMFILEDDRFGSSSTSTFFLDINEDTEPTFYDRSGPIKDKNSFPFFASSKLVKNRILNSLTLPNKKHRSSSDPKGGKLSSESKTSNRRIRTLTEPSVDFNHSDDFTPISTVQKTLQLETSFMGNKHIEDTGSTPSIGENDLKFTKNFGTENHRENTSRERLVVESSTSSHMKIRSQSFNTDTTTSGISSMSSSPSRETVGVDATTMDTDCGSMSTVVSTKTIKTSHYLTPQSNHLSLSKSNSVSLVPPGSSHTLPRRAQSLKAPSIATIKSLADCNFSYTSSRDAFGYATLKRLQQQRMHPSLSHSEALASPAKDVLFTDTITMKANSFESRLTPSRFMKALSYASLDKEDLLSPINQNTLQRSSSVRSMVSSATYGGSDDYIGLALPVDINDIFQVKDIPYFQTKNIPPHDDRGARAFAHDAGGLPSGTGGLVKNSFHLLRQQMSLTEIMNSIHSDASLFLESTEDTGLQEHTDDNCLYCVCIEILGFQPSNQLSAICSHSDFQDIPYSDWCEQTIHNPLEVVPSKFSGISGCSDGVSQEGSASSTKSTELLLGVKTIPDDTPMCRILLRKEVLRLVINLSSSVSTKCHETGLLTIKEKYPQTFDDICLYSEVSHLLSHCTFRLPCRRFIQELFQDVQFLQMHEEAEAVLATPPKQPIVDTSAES
In short: (§2)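 Cells exposed 24 h in 5% FBS medium, final DMSO 0.1%; lysed in 1% SDS/10 mM EDTA/50 mM Tris pH 8.1, equal protein on SDS-PAGE, nitrocellulose, primary antibody 1:1000 at 4°C for 2 h, HRP secondary 1:5000, ECL detection; blots representative of three independent experiments.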

PC-3 [2] = test: Antiproliferative activity against human PC3 cells expressing constitutively active ILK assessed as cell viability by MTT assay; assay type: functional, cell-based
In short: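 Stable PC-3 clones expressing GFP-CA-ILK (or GFP), made by electroporation, G418 250 μg/mL for one week and GFP sorting. Treated 24 h in 5% FBS medium. Viability by MTT, 0.25 mg/mL, 1 h at 37°C, A570. n = 6, mean ± SD.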

[3] = target: Ribosomal protein S6 kinase beta-1 (Homo sapiens) (UniProt P23443); test: Inhibition of p70S6K in human PC3 cells assessed as decrease in phosphorylated S6 by Western blot analysis; assay type: cell-based; details: PC-3
Chain of Ribosomal protein S6 kinase beta-1 (Homo sapiens) (P23443 whole entry, looked up): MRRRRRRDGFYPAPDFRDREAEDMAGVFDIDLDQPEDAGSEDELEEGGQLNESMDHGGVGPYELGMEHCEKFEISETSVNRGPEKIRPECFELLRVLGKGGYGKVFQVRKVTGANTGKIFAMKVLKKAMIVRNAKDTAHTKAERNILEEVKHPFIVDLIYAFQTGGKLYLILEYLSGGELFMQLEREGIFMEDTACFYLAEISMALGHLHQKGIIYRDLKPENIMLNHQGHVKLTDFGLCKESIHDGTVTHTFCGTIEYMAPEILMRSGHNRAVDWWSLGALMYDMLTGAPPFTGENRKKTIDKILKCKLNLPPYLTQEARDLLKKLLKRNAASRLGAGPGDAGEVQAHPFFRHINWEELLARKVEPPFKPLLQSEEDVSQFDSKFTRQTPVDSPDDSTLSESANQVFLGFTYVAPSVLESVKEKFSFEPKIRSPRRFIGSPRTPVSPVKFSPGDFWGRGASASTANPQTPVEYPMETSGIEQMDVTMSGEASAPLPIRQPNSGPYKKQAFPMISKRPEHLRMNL
In short: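 PC-3 cells (parental, or stable GFP-CA-ILK clones selected with G418 250 μg/mL and GFP sorting) exposed 24 h in 5% FBS medium; SDS lysis, immunoblot at 1:1000 primary, ECL; representative of three experiments.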

PC-3 [4] = test: Induction of apoptosis in human PC3 cells assessed as late apoptotic cells at 2 uM by annexin V/PI staining (reference value: 9.8%); assay type: functional
Mus musculus [5] = test: Toxicity in nude mouse assessed as weight loss at 25 mg/kg, po administered for 35 days; assay type: organism-based; parameters: dose 25 mg/kg, route oral; details: in vivo, 840 h
In short: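 Male NCr nude mice bearing s.c. PC-3 tumors, dosed once daily by oral gavage in 0.5% methylcellulose/0.1% Tween 80 vehicle, 10 μL/g, for 35 days; body weight recorded weekly.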

[6] = target: 3-phosphoinositide-dependent protein kinase 1 (Homo sapiens) (UniProt O15530); test: Inhibition of PDK1 at 5 uM assessed as remaining activity
Chain of 3-phosphoinositide-dependent protein kinase 1 (Homo sapiens) (O15530 whole entry, looked up): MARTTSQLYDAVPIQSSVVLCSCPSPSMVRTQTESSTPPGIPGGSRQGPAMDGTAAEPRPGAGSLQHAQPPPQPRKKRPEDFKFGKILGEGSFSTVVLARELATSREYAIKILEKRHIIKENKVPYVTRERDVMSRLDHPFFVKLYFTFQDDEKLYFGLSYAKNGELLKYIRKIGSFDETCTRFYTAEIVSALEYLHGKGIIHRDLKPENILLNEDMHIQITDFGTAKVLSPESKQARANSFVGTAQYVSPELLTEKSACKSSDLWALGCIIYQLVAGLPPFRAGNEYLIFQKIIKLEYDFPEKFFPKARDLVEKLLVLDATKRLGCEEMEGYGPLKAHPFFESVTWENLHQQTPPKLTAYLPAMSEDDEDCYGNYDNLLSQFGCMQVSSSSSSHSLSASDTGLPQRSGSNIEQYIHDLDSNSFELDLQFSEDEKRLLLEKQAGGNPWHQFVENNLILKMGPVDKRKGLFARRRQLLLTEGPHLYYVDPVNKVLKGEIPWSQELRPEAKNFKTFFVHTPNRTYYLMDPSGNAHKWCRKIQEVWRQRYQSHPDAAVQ

SK-BR-3 [7] = test: Reduction in EGFR mRNA expression in human SKBR3 cells expressing constitutively active ILK after 24 hrs by RT-PCR analysis; assay type: functional, cell-based
In short: (§3)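 PC-3, PC-3/CA-ILK, SKBR3 and SKBR3/CA-ILK cells treated 24 h in 5% FBS medium; total RNA from 1 × 10^6 cells by Trizol, 1 μg reverse-transcribed, then PCR with gene-specific primers and β-actin reference.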

PC-3 [8] = test: Reduction in EGFR mRNA expression in human PC3 cells expressing constitutively active ILK after 24 hrs by RT-PCR analysis; assay type: functional, cell-based; in short: as §3
PC-3 [9] = test: Reduction in EGFR concentration in human PC3 cells expressing constitutively active ILK after 24 hrs by Western blot analysis; assay type: functional, cell-based
In short: (§4)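 PC-3 versus stable PC-3/CA-ILK, or SKBR3 versus transient SKBR3/CA-ILK (electroporation, used 48 h after), treated 24 h in 5% FBS medium; immunoblotting with ECL; representative of three experiments.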

[10] = target: Tyrosine-protein kinase JAK2 (Homo sapiens) (UniProt O60674); test: Inhibition of Jak2 at 5 uM assessed as remaining activity
Chain of Tyrosine-protein kinase JAK2 (Homo sapiens) (O60674 whole entry): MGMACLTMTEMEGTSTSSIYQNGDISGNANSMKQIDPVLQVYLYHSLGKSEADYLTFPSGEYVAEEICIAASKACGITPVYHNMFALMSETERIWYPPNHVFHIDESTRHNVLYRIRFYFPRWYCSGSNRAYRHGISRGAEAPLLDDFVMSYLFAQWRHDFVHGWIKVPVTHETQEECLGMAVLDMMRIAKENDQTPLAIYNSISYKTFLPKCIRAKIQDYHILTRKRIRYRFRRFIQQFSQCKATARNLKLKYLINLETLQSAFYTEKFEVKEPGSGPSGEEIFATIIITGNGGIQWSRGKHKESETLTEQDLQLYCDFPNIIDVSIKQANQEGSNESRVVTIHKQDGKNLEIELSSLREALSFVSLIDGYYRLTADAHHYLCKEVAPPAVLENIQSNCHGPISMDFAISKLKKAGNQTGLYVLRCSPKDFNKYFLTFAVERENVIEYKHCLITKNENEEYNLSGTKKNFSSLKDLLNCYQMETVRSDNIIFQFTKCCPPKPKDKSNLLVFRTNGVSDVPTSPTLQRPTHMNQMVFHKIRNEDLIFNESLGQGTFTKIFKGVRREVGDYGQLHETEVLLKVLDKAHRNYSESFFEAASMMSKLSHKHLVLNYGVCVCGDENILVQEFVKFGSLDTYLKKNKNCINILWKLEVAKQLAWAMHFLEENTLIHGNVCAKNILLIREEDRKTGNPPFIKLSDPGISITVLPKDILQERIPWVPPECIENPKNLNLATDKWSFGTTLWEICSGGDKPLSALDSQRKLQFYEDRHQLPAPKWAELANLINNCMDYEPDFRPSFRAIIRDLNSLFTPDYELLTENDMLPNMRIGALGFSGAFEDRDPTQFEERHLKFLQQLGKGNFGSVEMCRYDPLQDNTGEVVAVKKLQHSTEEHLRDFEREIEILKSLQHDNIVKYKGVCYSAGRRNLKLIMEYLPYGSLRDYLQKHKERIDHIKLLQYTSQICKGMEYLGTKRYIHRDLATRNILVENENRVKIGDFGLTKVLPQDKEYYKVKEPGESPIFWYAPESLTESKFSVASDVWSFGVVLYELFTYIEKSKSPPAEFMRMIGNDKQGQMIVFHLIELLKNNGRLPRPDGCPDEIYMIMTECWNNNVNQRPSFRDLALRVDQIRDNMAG
In short: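 Panel of 20 recombinant kinases, profiled by a commercial vendor.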

[11] = target: Tyrosine-protein kinase ZAP-70 (Homo sapiens) (UniProt P43403); test: Inhibition of ZAP70 at 5 uM assessed as remaining activity
Chain of Tyrosine-protein kinase ZAP-70 (Homo sapiens) (P43403 whole entry): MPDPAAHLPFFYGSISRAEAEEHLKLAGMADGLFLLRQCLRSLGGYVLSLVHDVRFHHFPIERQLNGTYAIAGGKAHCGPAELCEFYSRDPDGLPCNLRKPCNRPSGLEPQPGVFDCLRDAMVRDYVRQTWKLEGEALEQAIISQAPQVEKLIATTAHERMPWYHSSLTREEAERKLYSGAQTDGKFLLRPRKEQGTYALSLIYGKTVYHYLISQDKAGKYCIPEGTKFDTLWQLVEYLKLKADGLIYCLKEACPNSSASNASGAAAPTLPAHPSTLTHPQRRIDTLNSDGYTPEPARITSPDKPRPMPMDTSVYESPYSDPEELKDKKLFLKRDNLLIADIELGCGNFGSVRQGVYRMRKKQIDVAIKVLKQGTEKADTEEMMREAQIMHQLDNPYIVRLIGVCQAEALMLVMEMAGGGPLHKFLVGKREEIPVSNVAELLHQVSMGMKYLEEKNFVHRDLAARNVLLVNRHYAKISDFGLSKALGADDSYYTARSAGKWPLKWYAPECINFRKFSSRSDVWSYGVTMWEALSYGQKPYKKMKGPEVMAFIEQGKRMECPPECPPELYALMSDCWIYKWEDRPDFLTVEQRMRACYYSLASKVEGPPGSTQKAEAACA

[12] = target: Rapamycin-insensitive companion of mTOR (Homo sapiens) (UniProt Q6R327); test: Inhibition of mTORC2 in human MDA-MB-231 cells assessed as PKCalpha phosphorylation by Western blot analysis; assay type: cell-based; in short: as §2
PC-3 [13] = test: Induction of apoptosis in human PC3 cells up to 2 uM after 48 hrs by flow cytometry; assay type: functional, cell-based
PC-3 [14] = test: Reduction in HER2 concentration in human PC3 cells expressing constitutively active ILK after 24 hrs by Western blot analysis; assay type: functional, cell-based; in short: as §4
MDA-MB-468 = test: Antiproliferative activity against human MDA-MB-468 cells assessed as suppression of cell viability by MTT assay; assay type: functional, cell-based; in short: as §1
Mus musculus [15] = test: Decrease in phosphorylation of GSK3-beta in human PC3 cells xenografted nude mouse tumor lysate at 25 mg/kg, po administered for 35 days by Western blot analysis; assay type: functional, organism-based; parameters: dose 25 mg/kg; details: Neoplasm, PC-3
In short: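 Male NCr athymic nude mice, 5–7 weeks, with s.c. PC-3 xenografts (0.5 × 10^6 cells in 50% Matrigel), dosed by oral gavage once daily for 35 days. Vehicle 0.5% methylcellulose, 0.1% Tween 80 in water, 10 μL/g. Tumors snap-frozen at sacrifice; three tumors per group immunoblotted.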

PrEC = test: Antiproliferative activity against human PrEC cells at 1 to 5 uM by MTT assay; assay type: cell-based; in short: as §1
Mus musculus [16] = test: Inhibition of phosphorylation of Thr-308-Akt in human PC3 cells xenografted nude mouse tumor lysate at 25 mg/kg, po administered for 35 days by Western blot analysis; assay type: functional, organism-based; parameters: dose 25 mg/kg; details: Neoplasm, PC-3
In short: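 Tumors harvested at terminal sacrifice after 35 days of daily oral dosing, snap-frozen and stored at -80°C; lysates immunoblotted, three representative tumors per group.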

MDA-MB-231 = test: Antiproliferative activity against human MDA-MB-231 cells assessed as suppression of cell viability by MTT assay; assay type: functional, cell-based; in short: as §1
SK-BR-3 [17] = test: Reduction in EGFR mRNA expression in human SKBR3 cells after 24 hrs by RT-PCR analysis; assay type: functional, cell-based; in short: as §3
PC-3 [18] = test: Reduction in EGFR mRNA expression in human PC3 cells after 24 hrs by RT-PCR analysis; assay type: functional, cell-based; in short: as §3

## CNC(=O)CCc1cc(-c2ccc(-c3ccc(C(F)(F)F)cc3)cc2)n(-c2ccc(N3CCNCC3)cc2)n1
LNCaP
  IC50: 1600 nM
[1]
  inhibition: inactive
PC-3 [2]
  inhibition: inactive
[3]
  inhibition: Active
PC-3 [4]
  Activity: 11.6%
Mus musculus [5]
  Activity: Non-toxic
[6]
  Activity: 94%
SK-BR-3 [7]
  Activity: inactive
PC-3 [8]
  Activity: inactive
PC-3 [9]
  Activity: inactive
[10]
  Activity: 114%
[11]
  Activity: 104%
[12]
  inhibition: inactive
PC-3 [13]
  Activity: inactive
PC-3 [14]
  Activity: inactive
MDA-MB-468
  IC50: 1500 nM
Mus musculus [15]
  Activity: Active
PrEC
  inhibition (INH): Not Active
Mus musculus [16]
  Activity: inactive
MDA-MB-231
  IC50: 1000 nM
SK-BR-3 [17]
  Activity: Dose-dependent effect
PC-3 [18]
  Activity: Dose-dependent effect
